Data published in ChEMBL document CHEMBL1152271, “Interrogating the bioactive pharmacophore of the latrunculin chemotype by investigating the metabolites of two taxonomically unrelated sponges” (J Med Chem, 2008).
The source made the active and inactive calls. The rule behind the calls is not given here.

Experiments:
[1] = tested on: A10; experiment: Disruption of microfilament in rat A10 cells at 9 uM after 18 hrs using DAPI staining by fluorescence microscopy; format: functional, cell-based
[2] = tested on: MDA-MB-435; experiment: Cytotoxicity against human MDA-MB-435 cells 48 hrs by SRB assay; format: functional, cell-based; conditions: MDA-MB-435, 48 h
[3] = tested on: MDA-MB-435; experiment: Ratio of IC50 for human MDA-MB-435 cells to IC50 for human HCT116 cells; format: functional
[4] = tested on: HCT-116; experiment: Cytotoxicity against human HCT116 cells after 3 days by trypan blue assay; format: functional, cell-based; conditions: HCT-116, 72 h
[5] = tested on: A10; experiment: Disruption of microfilament in rat A10 cells at 5 uM after 18 hrs using DAPI staining by fluorescence microscopy
[6] = tested on: MC-38; experiment: Cytotoxicity against mouse Colon 38 cells at 4.0 uM by disk diffusion soft agar colony formation assay; format: functional; conditions: read-out: IZ
Procedure, shortened: (§1)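 Disk diffusion soft-agar colony formation assay with murine colon 38 cells. The compound is adsorbed onto a disk at a concentration similar to the other compounds tested. The read-out is the zone of inhibition (Z), recorded in mm.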

[7] = tested on: MC-38; experiment: Cytotoxicity against mouse Colon 38 cells at 3.5 uM by disk diffusion soft agar colony formation assay; format: functional; conditions: read-out: IZ; procedure, shortened: as §1
[8] = tested on: MC-38; experiment: Cytotoxicity against mouse Colon 38 cells at 1.9 uM by disk diffusion soft agar colony formation assay; format: functional; conditions: read-out: IZ
Procedure, shortened: (§2)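 Soft agar disk diffusion colony formation assay with murine colon 38 cells, run alongside murine L1210 and CFU-GM. Compound adsorbed onto a disk at similar loadings across compounds. Read-out is the zone of inhibition (Z) in mm. Full method described previously.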

[9] = tested on: MC-38; experiment: Cytotoxicity against mouse Colon 38 cells at 5.1 uM by disk diffusion soft agar colony formation assay; format: functional; conditions: read-out: IZ; procedure, shortened: as §2
[10] = tested on: MC-38; experiment: Cytotoxicity against mouse Colon 38 cells at 1.1 uM by disk diffusion soft agar colony formation assay; format: functional; conditions: read-out: IZ; procedure, shortened: as §1

Compound	Activity [1]	IC50 [2]	Ratio IC50 [3]	IC50 [4]	Activity [5]	zone of inhibition at 4 µM [6]	zone of inhibition at 3.5 µM [7]	zone of inhibition at 1.9 µM [8]	zone of inhibition at 5.1 µM [9]	zone of inhibition at 1.1 µM [10]
C/C1=C/C(=O)O[C@@H]2C[C@@H](CC[C@H](C)C(=O)/C=C/C(O)CC1)O[C@@](O)([C@@H]1CSC(=O)N1)C2 (some centres undefined)	inactive	30.5 µM	<0.6	> 53 µM	–	–	–	–	–	–
C/C1=C/C(=O)O[C@@H]2C[C@@H](CC[C@H](C)/C=C\[C@@H]3OC(C)(C)O[C@H]3CC1)O[C@@](O)([C@@H]1CSC(=O)N1)C2	–	7.9 µM	1.5	5.1 µM	Active	21 mm	–	–	–	–
CO[C@]1([C@@H]2CSC(=O)N2)C[C@H]2C[C@@H](CC[C@H](C)/C=C\CC/C(C)=C\C(=O)O2)O1 [15-METHOXYLATRUNCULIN B]	–	29.7 µM	0.6	49 µM	inactive	–	–	–	–	–
C/C1=C/C(=O)O[C@@H]2C[C@@H](CC[C@H](C)/C=C\CC1)O[C@@](O)([C@H]1CSC(=O)N1)C2 [16-EPI-LATRUNCULIN B]	–	17 µM	0.5	38 µM	Active	–	–	–	–	–
C/C1=C/C(=O)O[C@@H]2C[C@@H](CC[C@H](C)/C=C\[C@H](O)[C@@H](O)CC1)O[C@@](O)([C@H]1CSC(=O)N1)C2 [18-EPI-LATRUNCULOL A]	–	> 50 µM	>9.1	5.5 µM	inactive	–	17 mm	–	–	–
C/C(=C/C(=O)O)CC/C=C\[C@@H](C)CC[C@@H]1CC=CC(=O)O1 [LATRUNCULEIC ACID]	–	26.1 µM	0.5	48 µM	inactive	–	–	–	–	–
C/C1=C/C(=O)O[C@@H]2C[C@@H](CC[C@H](C)/C=C\C=C\CC1)O[C@@](O)([C@@H]1CSC(=O)N1)C2 [LATRUNCULIN A]	–	2.8 µM	2.5	1.1 µM	Active	–	–	9 mm	–	–
C/C1=C/C(=O)O[C@@H]2C[C@@H](CC[C@H](C)/C=C\CC1)O[C@@](O)([C@@H]1CSC(=O)N1)C2 [LATRUNCULIN B]	–	4.8 µM	0.7	7.1 µM	Active	–	–	–	13 mm	–
C/C1=C/C(=O)O[C@@H](CC(O)[C@@H]2CSC(=O)N2)C[C@H](O)CC[C@H](C)/C=C\CC1 (some centres undefined) [LATRUNCULIN C]	–	34.3 µM	<0.3	> 100 µM	inactive	–	–	–	–	–
C/C1=C/C(=O)O[C@@H]2C[C@@H](CC[C@H](C)/C=C\[C@H](O)[C@@H](O)CC1)O[C@@](O)([C@@H]1CSC(=O)N1)C2 [LATRUNCULOL A]	–	2.1 µM	4.4	0.48 µM	Active	–	–	–	–	23.5 mm
CO[C@H]1/C=C\[C@@H](C)CC[C@@H]2C[C@H](C[C@](O)([C@@H]3CSC(=O)N3)O2)OC(=O)/C=C(/C)CC[C@@H]1O [LATRUNCULOL B]	–	4 µM	1.9	2.1 µM	Active	–	–	–	–	19.5 mm
C/C1=C/C(=O)O[C@@H]2C[C@@H](CC[C@H](C)/C=C\[C@H](O)[C@H](O)CC1)O[C@@](O)([C@@H]1CSC(=O)N1)C2 [LATRUNCULOL C]	–	11.9 µM	<0.2	> 53 µM	Active	–	–	–	–	–
C/C1=C/C(=O)O[C@@H]2C[C@@H](CC[C@H](C)/C=C\CC(=O)CC1)O[C@@](O)([C@@H]1CSC(=O)N1)C2 [LATRUNCULONE B]	–	1 µM	1.1	0.92 µM	Active	–	–	–	–	19.5 mm
